Reference: paper PMC6016778 (Proceedings of the National Academy of Sciences of the …, 2018)
Where two headings read alike, the source gives them in different places. Positions of bridges follow the written chain, without caps; N, C: chain ends. Non-standard residues stand in square brackets, D forms with d. Residues, ends and D or L forms follow the SMILES beside them. R8 = C=CCCCCCC[C@@](C)(N)C(=O)O; S5 = C=CCCC[C@](C)(N)C(=O)O

Assays:
[1] = molecular target: Beclin 1 coiled-coil domain (Rattus norvegicus, UniProt Q91XJ1); test: ITC binding of designed peptides to Beclin 1 coiled-coil domain
HEK293T cells [2] = test: LC3-II and p62 Western blots after peptide treatment, HEK293T cells; format: cell-based; settings: 3 h
Summary of the method: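 HEK293T cells were treated 3 h with peptide or scrambled Tat control at 10 µM (low) or 20 µM (high) in the culture medium, without or with chloroquine. Lysates were Western blotted for LC3-I/LC3-II lipidation and p62 levels.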

UVRAG coiled-coil domain [3] = test: ITC
Chain of UVRAG coiled-coil domain (Q8K245 whole entry, the tested form may be a part): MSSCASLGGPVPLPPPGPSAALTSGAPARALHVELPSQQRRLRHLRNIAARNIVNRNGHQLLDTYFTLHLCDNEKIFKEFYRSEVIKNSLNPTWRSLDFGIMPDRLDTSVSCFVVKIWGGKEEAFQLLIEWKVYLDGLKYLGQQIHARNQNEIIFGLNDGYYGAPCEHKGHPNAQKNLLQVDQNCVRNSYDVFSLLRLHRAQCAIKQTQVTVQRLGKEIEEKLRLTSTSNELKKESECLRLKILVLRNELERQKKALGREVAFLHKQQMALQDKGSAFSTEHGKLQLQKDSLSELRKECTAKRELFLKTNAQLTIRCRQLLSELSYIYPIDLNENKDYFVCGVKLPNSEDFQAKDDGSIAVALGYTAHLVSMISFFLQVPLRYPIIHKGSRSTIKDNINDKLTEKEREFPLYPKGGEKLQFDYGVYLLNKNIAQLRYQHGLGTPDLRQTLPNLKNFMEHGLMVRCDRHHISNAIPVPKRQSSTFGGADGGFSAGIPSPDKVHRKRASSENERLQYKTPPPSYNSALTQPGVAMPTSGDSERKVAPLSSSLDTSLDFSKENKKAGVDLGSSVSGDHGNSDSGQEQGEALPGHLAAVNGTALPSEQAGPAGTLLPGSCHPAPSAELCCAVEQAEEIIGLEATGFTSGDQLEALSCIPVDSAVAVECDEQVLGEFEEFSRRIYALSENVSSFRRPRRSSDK

UVRAG coiled-coil domain [4] = test: ITC; remark: listed apart in the source
[5] = system: Beclin 1–UVRAG interaction; test: Co-IP of Beclin 1–UVRAG interaction, HEK293T; format: cell-based; settings: peptide 20 μM added to cell lysate
EGFR [6] = test: EGFR degradation assay, H1975 cells; format: cell-based; settings: peptide 20 μM, 15 h after EGF, n = 3
Summary of the method: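 H1975 cells were serum-starved overnight in DMEM, then stimulated with 200 ng/mL EGF in DMEM with 20 mM Hepes and 0.2% BSA, together with 20 µM peptide or scrambled control. At each time point, 20 µg lysate was immunoblotted for EGFR. EGFR was normalized to β-actin and to time 0, from three independent experiments.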

EGFR [7] = test: EGFR degradation assay, A549 cells; format: cell-based; settings: n = 3
Summary of the method: (§1)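 Overexpression arm: cells were transfected with FLAG-UVRAG wild-type or Leu-to-Glu mutants, or vector. Cells were washed in PBS, serum-starved overnight in DMEM, then given DMEM with 20 mM Hepes, 0.2% BSA and 200 ng/mL EGF. Peptide arm: 20 µM peptide or control was added together with EGF. At each time point, 20 µg lysate was immunoblotted for EGFR, normalized to β-actin and to time 0. Three independent experiments, mean ± SEM.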

A549 cells = test: MTT cytotoxicity / cell viability, A549 cells; format: cell-based; settings: 12.5 and 25 µM, 5 h
EGFR [8] = test: EGFR degradation assay, HEK293T cells; format: cell-based; settings: n = 3
Summary of the method: as §1

HEK293T cells [9] = test: MTT cytotoxicity / cell viability, HEK293T cells; format: cell-based; settings: 12.5 and 25 µM, 5 h
[10] = system: HeLa cells stably expressing GFP-LC3; test: Confocal imaging of GFP-LC3 puncta in HeLa cells stably expressing GFP-LC3; format: cell-based; settings: HeLa GFP-LC3, 3 h, n = 3
Summary of the method: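 HeLa cells stably expressing GFP-LC3 were treated 3 h with peptide, scrambled control or water vehicle, with or without 25 µM chloroquine. Cells were imaged by confocal microscopy and GFP-LC3 puncta per cell were counted. Values are mean ± SEM, n = 3.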

[11] = system: Beclin 1–Atg14L interaction; test: Co-IP of Beclin 1–Atg14L interaction, HEK293T; format: cell-based; settings: peptide 20 μM added to cell lysate
[12] = system: Beclin 1 self-association; test: Co-IP of Beclin 1 self-association; format: cell-based; settings: HEK293T
Summary of the method: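 HEK293T cells co-transfected with GFP- and His-tagged Beclin 1. Peptide (stock 20 mM in water) was added at 20 µM either to the culture medium 6 h after transfection or to the lysate after lysis. A scrambled, unstapled Tat-fused control peptide was used at the same concentration. His-Beclin 1 association was then probed by co-IP.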

[13] = system: endogenous Beclin 1; EGFR; settings: EGF-stimulated endocytic transport and lysosomal degradation of EGFR; cited from earlier work
UVRAG coiled-coil domain [14] = format: binding; settings: ITC, relative to wild type

Molecule: CC[C@H](C)[C@H](NC(=O)[C@H](CC(C)C)NC(=O)[C@H](CC(C)C)NC(=O)[C@H](CCCNC(=N)N)NC(=O)[C@H](CCCNC(=N)N)NC(=O)[C@H](CCCNC(=N)N)NC(=O)[C@H](CCC(N)=O)NC(=O)[C@H](CCCNC(=N)N)NC(=O)[C@H](CCCNC(=N)N)NC(=O)[C@H](CCCCN)NC(=O)[C@H](CCCCN)NC(=O)[C@H](CCCNC(=N)N)NC(=O)CNC(=O)[C@H](Cc1ccc(O)cc1)NC(C)=O)C(=O)N[C@@H](CO)C(=O)N[C@@H](CCC(=O)O)C(=O)N[C@@H](CC(C)C)C(=O)N[C@]1(C)CCCCCCC=CCCC[C@@](C)(C(=O)N[C@@H](C)C(N)=O)NC(=O)[C@H](CCCNC(=N)N)NC(=O)[C@H](CCC(N)=O)NC(=O)[C@H](CCCCN)NC(=O)[C@H](CCC(=O)O)NC(=O)[C@H](CCCNC(=N)N)NC(=O)[C@H](CC(=O)O)NC1=O [Tat-SP9] (Ac-YGRKKRRQRRRLLISEL[R8]DREKQR[S5]A-NH2; staple 18-25; N-terminus and C-terminus assumed)
- Kd [1]: ~56.2 µM

Molecule: CCN(CC)CCCC(C)Nc1ccnc2cc(Cl)ccc12 (stereo not drawn) [CQ, chloroquine, reference compound]
- p62 level with CQ treatment (HEK293T cells [2]; with CQ, even with Tat-SP4): elevated the p62 level

Molecule: Beclin 1 coiled-coil region L210E (from UniProt Q91XJ1 174-264) (domain or fragment)
- Kd (UVRAG coiled-coil domain [3]): 10 µM

Molecule: Beclin 1 coiled-coil domain (from UniProt Q91XJ1 174-264) (domain or fragment)
- Kd (UVRAG coiled-coil domain [3]): 3 µM
- Kd (UVRAG coiled-coil domain [4]): 0.3 µM

Molecule: CC[C@H](C)[C@H](NC(=O)[C@H](CC(C)C)NC(=O)[C@H](CCCNC(=N)N)NC(=O)[C@H](CCCNC(=N)N)NC(=O)[C@H](CCCNC(=N)N)NC(=O)[C@H](CCCNC(=N)N)NC(=O)[C@H](CCC(N)=O)NC(=O)[C@H](CCCNC(=N)N)NC(=O)[C@H](CCCNC(=N)N)NC(=O)[C@H](CCCCN)NC(=O)[C@H](CCCCN)NC(=O)[C@H](CCCNC(=N)N)NC(=O)CNC(=O)[C@H](Cc1ccc(O)cc1)NC(C)=O)C(=O)N[C@@H](CO)C(=O)N[C@@H](CCC(=O)O)C(=O)N[C@@H](CC(C)C)C(=O)N[C@]1(C)CCCCCCC=CCCC[C@@](C)(C(=O)N[C@@H](C)C(N)=O)NC(=O)[C@H](CCCNC(=N)N)NC(=O)[C@H](CCC(N)=O)NC(=O)[C@H](CCCCN)NC(=O)[C@H](CCC(=O)O)NC(=O)[C@H](CCCNC(=N)N)NC(=O)[C@H](CC(=O)O)NC1=O [Tat-SP4] (Ac-YGRKKRRQRRRRLISEL[R8]DREKQR[S5]A-NH2; staple 18-25)
- endogenous Beclin 1 pulled down by FLAG-UVRAG [5]: significantly more endogenous Beclin 1
- increase in LC3-II level (HEK293T cells [2]; 10 μM, with CQ, n = 3): approximately threefold
- increase in LC3-II level (HEK293T cells [2]; 10 μM, without CQ, n = 3): approximately twofold
- increase in LC3-II level (HEK293T cells [2]; 20 μM, with CQ, n = 3): approximately fivefold
- increase in LC3-II level (HEK293T cells [2]; 20 μM, without CQ, n = 3): approximately threefold
- reduction of p62 level (HEK293T cells [2]; without CQ, n = 3): ~50%
- EGFR degradation (EGFR [6]): ~50%
- EGFR remaining (EGFR [7]; A549, peptide 20 μM, 2 h after EGF): ~75%
- EGFR remaining (EGFR [7]; A549, peptide 20 μM, 5 h after EGF): ~25%
- cytotoxicity (MTT) (A549 cells): negligible cytotoxicity
- EGFR remaining (EGFR [8]; peptide 20 μM, 60 min post EGF (200 ng/mL)): ~30%
- cytotoxicity (MTT) (HEK293T cells [9]): negligible cytotoxicity
- Kd [1]: ~6.8 µM
- increase in GFP-LC3 dot numbers (autophagosomes) ([10]; absence of CQ): approximately twofold
- increase in GFP-LC3 dot numbers (autophagosomes) ([10]; presence of 25 μM CQ): approximately twofold
- endogenous Beclin 1 pulled down by Atg14L-GFP [11]: significantly enhanced
- Beclin 1 self-association (His-Beclin 1 pulled down by GFP-Beclin 1) ([12]; peptide 20 μM added to cell lysate): moderately reduced
- Beclin 1 self-association (His-Beclin 1 pulled down by GFP-Beclin 1) ([12]; peptide 20 μM added to cell medium 6 h posttransfection): more prominent

Molecule: Beclin 1 coiled-coil region R203E (from UniProt Q91XJ1 174-264) (domain or fragment)
- Kd (UVRAG coiled-coil domain [3]): 10 µM

B1: wild-type UVRAG: wild-type UVRAG (full length Mus musculus in cells; coiled-coil construct in vitro) (protein)
chain: MSASASVGGPVPQPPPGPAAALPPGSAARALHVELPSQQRRLRHLRNIAARNIVNRNGHQLLDTYFTLHLCSTEKIYKEFYRSEVIKNSLNPTWRSLDFGIMPDRLDTSVSCFVVKIWGGKENIYQLLIEWKVCLDGLKYLGQQIHARNQNEIIFGLNDGYYGAPFEHKGYSNAQKTILLQVDQNCVRNSYDVFSLLRLHRAQCAIKQTQVTVQKIGKEIEEKLRLTSTSNELKKKSECLQLKILVLQNELERQKKALGREVALLHKQQIALQDKGSAFSAEHLKLQLQKESLNELRKECTAKRELFLKTNAQLTIRCRQLLSELSYIYPIDLNEHKDYFVCGVKLPNSEDFQAKDDGSIAVALGYTAHLVSMISFFLQVPLRYPIIHKGSRSTIKDNINDKLTEKEREFPLYPKGGEKLQFDYGVYLLNKNIAQLRYQHGLGTPDLRQTLPNLKNFMEHGLMVRCDRHHTSSAIPVPKRQSSIFGGADVGFSGGIPSPDKGHRKRASSENERLQYKTPPPSYNSALAQPVTTVPSMGETERKITSLSSSLDTSLDFSKENKKKGEDLVGSLNGGHANVHPSQEQGEALSGHRATVNGTLLPSEQAGSASVQLPGEFHPVSEAELCCTVEQAEEIIGLEATGFASGDQLEAFNCIPVDSAVAVECDEQVLGEFEEFSRRIYALNENVSSFRRPRRSSDK
modifications: left off: FLAG, end not stated, kept
- EGFR remaining (EGFR [7]; A549, UVRAG overexpression, 3 h after EGF (200 ng/mL)): ~40%
- EGFR remaining (EGFR [7]; A549, UVRAG overexpression, 5 h after EGF (200 ng/mL)): ~5%
- EGFR remaining (EGFR [8]; UVRAG overexpression, 120 min post EGF (200 ng/mL)): ~10%
- endolysosomal trafficking on overexpression [13]: enhanced endolysosomal trafficking

B2: R203E (protein)
chain: DSEQLQRELKELALEEERLIQELEDVEKNEKVVAENLEKVQAEAERLDQEEAQYQREYSEFKRQQLELDDELKSVENQMRYAQMQLDKLKK
- reduction of binding affinity of Beclin 1–UVRAG interaction (UVRAG coiled-coil domain [14]): approximately three- to fivefold

B3: L210E (protein)
chain: DSEQLQRELKELALEEERLIQELEDVEKNRKVVAENEEKVQAEAERLDQEEAQYQREYSEFKRQQLELDDELKSVENQMRYAQMQLDKLKK
- reduction of binding affinity of Beclin 1–UVRAG interaction (UVRAG coiled-coil domain [14]): approximately three- to fivefold
